# Tested on: not listed separately
# Experiment: Cytotoxicity against African green monkey Vero cells assessed as cell growth inhibition at 10 ug/ml after 48 hrs by neutral red dye based assay
# Type: toxicity
# Settings: chlorocebus sabaeus
# Summary of the method: (§1)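 Cells kept in RPMI-1640 with 10% bovine serum and 60 µg/mL amikacin, 37 °C, 5% CO2. Seeded at 25,000 cells/well, left 24 h to adhere. Samples diluted in RPMI added, highest final concentration 10 µg/mL. Growth measured by neutral red uptake after 48 h exposure.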
row,SMILES,Activity
1,CC[n+]1ccc2ccnc3c2c1-c1ccccc1-3.[I-],Non-Toxic
2,[Br-].c1ccc(C[n+]2ccc3c4c(nc5ccccc53)-c3ccccc3-c42)cc1,Non-Toxic
3,C[n+]1ccc2c3c(nc4ccccc42)-c2ccccc2-c31.[I-],Non-Toxic

# Tested on: not listed separately
# Experiment: Cytotoxicity against human SKOV3 cells assessed as cell growth inhibition after 48 hrs by neutral red dye based assay
# Type: functional
# Settings: SK-OV-3, 48 h
# Summary of the method: as §1
row,SMILES,IC50
1,[Br-].c1ccc(C[n+]2ccc3c4c(nc5ccccc53)-c3ccccc3-c42)cc1,1.2 µg/mL
2,C[n+]1ccc2c3c(nc4ccccc42)-c2ccccc2-c31.[I-],1.3 µg/mL

# Tested on: Mycobacterium intracellulare
# Experiment: Antimicrobial activity against Mycobacterium intracellulare ATCC 23068
# Type: functional
# Settings: not given
# Summary of the method: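 Mycobacterium grown 72 h in Middlebrook medium with OADC supplement, diluted 1:30 in broth. Incubated at 37 °C with diluted samples in 96-well plates, highest final 50 µg/mL, DMSO at most 2.5%. Absorbance at 630 nm. MIC = lowest concentration with 80% growth inhibition relative to controls; IC50 from concentration versus % growth plots.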
row,SMILES,MIC80
1,[Br-].c1ccc(C[n+]2ccc3c4c(nc5ccccc53)-c3ccccc3-c42)cc1,10 µg/mL

# Tested on: Cryptococcus neoformans
# Experiment: Antimicrobial activity against Cryptococcus neoformans ATCC 52657
# Type: functional
# Settings: not given
# Summary of the method: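 Grown in mycophil broth 72 h, hemocytometer-counted, diluted to 200,000 CFU/mL. Exposed to diluted samples in 96-well plates, maximum final 50 µg/mL (DMSO up to 2.5%), incubated 30 °C. A630 readout. MIC is the lowest concentration inhibiting 80% of growth versus controls; IC50 read from concentration versus % growth graphs.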
SMILES,IC50,MIC80
CC[n+]1ccc2ccnc3c2c1-c1ccccc1-3.[I-],13.3 µg/mL,25 µg/mL
[Br-].c1ccc(C[n+]2ccc3c4c(nc5ccccc53)-c3ccccc3-c42)cc1,2.13 µg/mL,12.5 µg/mL
C[n+]1ccc2c3c(nc4ccccc42)-c2ccccc2-c31.[I-],2 µg/mL,6.25 µg/mL

# Tested on: Staphylococcus aureus
# Experiment: Antimicrobial activity against methicillin-resistant Staphylococcus aureus
# Type: functional
# Settings: not given
# Summary of the method: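 MRSA precultured 24 h, diluted 1:50 in broth, added to serially diluted samples in 96-well plates (highest final DMSO 2.5%), incubated at 37 °C. Growth measured as absorbance at 630 nm versus controls. MIC is the lowest concentration giving 80% inhibition; IC50 (50% inhibition) is read from concentration versus % growth plots.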
row,SMILES,IC50
1,[Br-].c1ccc(C[n+]2ccc3c4c(nc5ccccc53)-c3ccccc3-c42)cc1,35 µg/mL
2,C[n+]1ccc2c3c(nc4ccccc42)-c2ccccc2-c31.[I-],20 µg/mL

# Tested on: Plasmodium falciparum
# Experiment: Antimalarial activity against Plasmodium falciparum D6 infected in RBC after 48 hrs by lactate dehydrogenase assay
# Type: functional
# Settings: D6, 48 h
# Summary of the method: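 Parasites grown in A+ human erythrocytes in RPMI 1640 with 10% A+ human serum, 25 mM HEPES, 27 mM bicarbonate, 60 µg/mL amikacin, 37 °C under 90% N2/5% O2/5% CO2. Infected cells exposed 48 h in microtiter wells, highest concentration 4.8 µg/mL. Growth read by Malstat reagent (parasite LDH) with nitro blue tetrazolium reduction, absorbance 630 nm.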
row,SMILES,IC50
1,CC[n+]1ccc2ccnc3c2c1-c1ccccc1-3.[I-],0.0475 µg/mL
2,[Br-].c1ccc(C[n+]2ccc3c4c(nc5ccccc53)-c3ccccc3-c42)cc1,0.0415 µg/mL
3,C[n+]1ccc2c3c(nc4ccccc42)-c2ccccc2-c31.[I-],0.033 µg/mL

# Tested on: Pseudomonas aeruginosa
# Experiment: Antimicrobial activity against Pseudomonas aeruginosa ATCC 15442
# Type: functional
# Settings: not given
# Summary of the method: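 Pseudomonas grown 24 h in trypticase soy broth, diluted 1:50. Combined with diluted samples in 96-well plates, top final concentration 50 µg/mL (≤2.5% DMSO), 37 °C incubation. Growth read at 630 nm. MIC is the lowest tested concentration inhibiting 80% of growth versus controls; IC50 from concentration versus % growth graphs.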
row,SMILES,IC50
1,[Br-].c1ccc(C[n+]2ccc3c4c(nc5ccccc53)-c3ccccc3-c42)cc1,4 µg/mL

# Tested on: Candida albicans
# Experiment: Antimicrobial activity against Candida albicans B311
# Type: functional
# Settings: not given
# Summary of the method: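 Cultured in Sabouraud dextrose broth 24 h, counted by hemocytometer, diluted to 10,000 CFU/mL. Added to serially diluted samples in 96-well plates, top final concentration 50 µg/mL (≤2.5% DMSO), incubated 37 °C. Growth by A630. MIC is the lowest concentration giving 80% inhibition against controls; IC50 from concentration versus % growth plots.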
SMILES,IC50,MIC80
CC[n+]1ccc2ccnc3c2c1-c1ccccc1-3.[I-],35 µg/mL,50 µg/mL
C[n+]1ccc2c3c(nc4ccccc42)-c2ccccc2-c31.[I-],23.3 µg/mL,25 µg/mL

# Tested on: not listed separately
# Experiment: Inhibition of Candida albicans DNA topoisomerase 1 using pHOT1 as substrate after 30 mins by agarose gel electrophoresis
# Settings: not given
# Summary of the method: (§2)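 Relaxation of supercoiled to relaxed DNA by TopoI measured with a commercial TopoI drug kit following kit protocol. IC50 calculated from dose-response curves of % inhibition versus concentration.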
row,SMILES,IC50
1,CC[n+]1ccc2ccnc3c2c1-c1ccccc1-3.[I-],10 µg/mL
2,[Br-].c1ccc(C[n+]2ccc3c4c(nc5ccccc53)-c3ccccc3-c42)cc1,0.55 µg/mL
3,C[n+]1ccc2c3c(nc4ccccc42)-c2ccccc2-c31.[I-],1.5 µg/mL

# Target: T1, DNA topoisomerase 1 (Homo sapiens, UniProt P11387)
# T1 sequence (P11387 whole entry): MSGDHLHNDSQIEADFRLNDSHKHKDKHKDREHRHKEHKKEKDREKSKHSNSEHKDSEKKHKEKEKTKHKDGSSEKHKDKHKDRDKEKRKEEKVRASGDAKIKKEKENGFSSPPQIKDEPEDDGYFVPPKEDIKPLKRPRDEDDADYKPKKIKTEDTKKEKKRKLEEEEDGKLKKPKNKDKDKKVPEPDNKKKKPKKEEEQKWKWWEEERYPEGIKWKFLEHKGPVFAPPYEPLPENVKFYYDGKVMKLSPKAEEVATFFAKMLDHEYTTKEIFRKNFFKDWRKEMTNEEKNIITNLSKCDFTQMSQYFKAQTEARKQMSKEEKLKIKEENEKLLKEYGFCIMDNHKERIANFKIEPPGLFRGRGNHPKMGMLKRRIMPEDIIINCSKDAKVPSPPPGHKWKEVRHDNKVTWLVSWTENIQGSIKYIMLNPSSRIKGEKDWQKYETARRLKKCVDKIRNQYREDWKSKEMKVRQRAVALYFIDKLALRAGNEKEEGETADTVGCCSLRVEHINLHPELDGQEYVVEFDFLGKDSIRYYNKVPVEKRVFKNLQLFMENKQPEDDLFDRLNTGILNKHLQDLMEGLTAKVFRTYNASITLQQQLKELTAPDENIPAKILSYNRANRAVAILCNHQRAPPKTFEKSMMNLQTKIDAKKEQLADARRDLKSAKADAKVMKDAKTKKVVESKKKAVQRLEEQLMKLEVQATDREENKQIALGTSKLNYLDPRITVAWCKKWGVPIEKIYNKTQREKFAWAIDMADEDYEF
# Experiment: Inhibition of human DNA topoisomerase 1 using pHOT1 as substrate after 30 mins by agarose gel electrophoresis
# Settings: not given
# Summary of the method: as §2
row,SMILES,IC50
1,CC[n+]1ccc2ccnc3c2c1-c1ccccc1-3.[I-],41.6 µM
2,[Br-].c1ccc(C[n+]2ccc3c4c(nc5ccccc53)-c3ccccc3-c42)cc1,1.34 µM
3,C[n+]1ccc2c3c(nc4ccccc42)-c2ccccc2-c31.[I-],4.54 µM

# Tested on: not listed separately
# Experiment: Cytotoxicity against human BT549 cells assessed as cell growth inhibition after 48 hrs by neutral red dye based assay
# Type: functional
# Settings: BT-549, 48 h
# Summary of the method: as §1
row,SMILES,IC50
1,[Br-].c1ccc(C[n+]2ccc3c4c(nc5ccccc53)-c3ccccc3-c42)cc1,6 µg/mL
2,C[n+]1ccc2c3c(nc4ccccc42)-c2ccccc2-c31.[I-],7 µg/mL

# Tested on: not listed separately
# Experiment: Cytotoxicity against human KB cells assessed as cell growth inhibition after 48 hrs by neutral red dye based assay
# Type: functional
# Settings: not given
# Summary of the method: as §1
row,SMILES,IC50
1,[Br-].c1ccc(C[n+]2ccc3c4c(nc5ccccc53)-c3ccccc3-c42)cc1,2.9 µg/mL
2,C[n+]1ccc2c3c(nc4ccccc42)-c2ccccc2-c31.[I-],6.5 µg/mL

# Tested on: Staphylococcus aureus
# Experiment: Antimicrobial activity against Staphylococcus aureus ATCC 6538
# Type: functional
# Settings: not given
# Summary of the method: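 Staphylococcus aureus grown 24 h in Eugon broth, diluted 1:50 in broth, added to serially diluted samples in 96-well plates (highest final DMSO 2.5%), incubated at 37 °C. Growth measured at 630 nm versus controls. MIC is the lowest concentration inhibiting 80% of growth; IC50 (50% inhibition) comes from concentration versus % growth plots.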
row,SMILES,IC50
1,CC[n+]1ccc2ccnc3c2c1-c1ccccc1-3.[I-],40 µg/mL
2,[Br-].c1ccc(C[n+]2ccc3c4c(nc5ccccc53)-c3ccccc3-c42)cc1,5 µg/mL

# Tested on: not listed separately
# Experiment: Selectivity index, ratio of IC50 for human DNA topoisomerase 1 to IC50 for Candida albicans DNA topoisomerase 1
# Settings: not given
row,SMILES,Ratio IC50
1,CC[n+]1ccc2ccnc3c2c1-c1ccccc1-3.[I-],0.67
2,[Br-].c1ccc(C[n+]2ccc3c4c(nc5ccccc53)-c3ccccc3-c42)cc1,0.96

# Tested on: not listed separately
# Experiment: Cytotoxicity against human SK-MEL cells assessed as cell growth inhibition after 48 hrs by neutral red dye based assay
# Type: functional
# Settings: not given
# Summary of the method: as §1
row,SMILES,IC50
1,[Br-].c1ccc(C[n+]2ccc3c4c(nc5ccccc53)-c3ccccc3-c42)cc1,1.8 µg/mL
